Screens (PubChem BioAssay)
GAA850 FXN act: activators of GAA850 frataxin (FXN) promoter; hit rate 0.56% among 360,000; HEK293 lucGAA850 FXN promoter luciferase reporter, 24 h; percent of 10 µM SAHA response; activation, % at 6 µM; AID 540364;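 active = activation above the average of all compounds screened plus 3 SD, cutoff fixed separately per campaign, cut at about 7.5% in these data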
INS-1E GSIS act: GLuc luminescence reporter in INS-1E cells, primary screen for activators of glucose-dependent secretion of insulin; INS-1E GLuc reporter insulin secretion, 2-3 h; activation, % at 16.6 µM; hit rate 0.61% among 370,000;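 active = lowest replicate activation of at least 40%, so every replicate reaches that level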
CaV13 ICDI inh: Primary screen for inhibitors of IQ motif and Ca2+-dependent inactivation inhibitor domain binding in CACNA1D, Förster resonance energy transfer in living cells, …; HEK cells, CFP/YFP FRET ICDI-IQ, plate reader, 10 min; percent FRET-ratio fall versus neutral wells; inhibition, % at 12.3 µM; hit rate 0.098% among 340,000; AID 743397;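 active = mean replicate inhibition of at least 30% and at least 1% of replicates passing that level; inconclusive = only one of the two criteria is met; inactive = neither criterion is met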
Xi reactivation: activators of X-chromosome reactivation in mouse fibroblasts | XiGFP mouse fibroblasts, % GFP-positive cells imaging, 3 d; cells co-treated with 5-aza-dC sensitizer; scaled so ellipticine positive control = 100% | activation, % at 7.58 µM | hit rate 0.055% among 360,000;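 active = mean normalized replicate activation at least 10% and every replicate at or above 10%; inconclusive = only one of the two criteria met; inactive = mean below 10% and not all replicates reach 10%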
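System: 68-5-11 XiGFP fibroblast line | Buffer or medium: DMEM containing 5-aza-dC | Compound: Single point | Times: Compounds 3 days, fix/stain 15 min at room temperature | Benchmarks: Positive control ellipticine, 6 µM final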
GAA30 FXN cntr: activates GAA30 frataxin promoter, counter-screen for GAA850 activators; shares compounds with GAA850 FXN act; hit rate 66% among 1,900; AID 588350; HEK293 lucGAA30 FXN promoter luciferase, 24 h; DMSO = 0%, 5 µM ipriflavone = 100%; activation, % at 6 µM;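 active = mean activation above the mean of solvent-only control wells plus 3 SD, cut at about 22% in these data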;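 also: counterscreen of GAA850 promoter hits where activity marks nonselective or luminescence artifacts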
GAA850 confirm: GAA850 FXN promoter activation confirmation; shares compounds with GAA850 FXN act; HEK293 lucGAA850 FXN promoter luciferase reporter, 24 h; 100% = activation by SAHA; activation, % at 6 µM; hit rate 86% among 1,900; AID 588351;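 active = mean activation above a set limit taken from the primary screen, cut at about 8% in these data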
A number is an active result; – = inactive; ? = inconclusive; · = no result given. Rows were chosen to be rich in hits. Some 1% of all compounds tested hit in one or more screens of this group.

SMILES	GAA850 FXN act	INS-1E GSIS act	CaV13 ICDI inh	Xi reactivation	GAA30 FXN cntr	GAA850 confirm
COc1cc(CNc2ccc3[nH]c(=O)[nH]c3c2)ccc1OCc1c(F)cccc1Cl	–	–	–	–	·	·
CC(=O)Nc1cccc(NC(=O)CSc2ncc(C(=O)Nc3ccccc3)c(=O)n2C)c1	9.7	–	–	–	–	15
c1cnc(SCCOc2ccc3c(c2)CCC3)nc1	8.2	·	–	·	101	38
COc1cc2c3c(cccc3c1)C(=O)N(CCN1CCCC1)C2=O	27.4	·	–	–	–	131.3
CN(C)/C=C/C(=O)c1ccccc1	–	–	–	–	·	·
CCCS(=O)(=O)Nc1ccc(N2CCCCC2)c(S(=O)(=O)Nc2ccccc2OC)c1	7.8	–	–	–	–	9.1
Cc1ccc(/C=C2\Oc3c(ccc(O)c3CN3CCN(CCO)CC3)C2=O)cc1	–	–	–	–	·	·
CCOC(=O)c1ccc(N/C=C\C(=O)c2cccc(OC)c2)cc1	–	–	–	–	·	·
O=C(NN1C(=O)C2C3C=CC(O3)C2C1=O)c1cccc(O)c1 (configuration not stated)	–	–	–	–	·	·
COc1ccc2c3c(n(C)c2c1)[C@H](CO)N(Cc1ccc(Cl)cc1)CC31CN(C(=O)NC(C)C)C1	·	–	·	–	·	·
Cc1cc(Cl)ccc1OCC(=O)N1CCCN(C(=O)COc2ccc(Cl)cc2C)CC1	9.4	–	–	–	–	–
Cc1cccc(/C=N\Nc2cn[nH]c(=O)c2Cl)c1	22	–	–	·	66	24
CCN(CC)C(=S)SCC(=O)c1ccccc1	–	·	–	·	·	·
Cc1noc(C)c1NC(=O)Nc1ccc2c(c1)C(=O)N([C@@H](C)CO)C[C@@H](C)[C@H](CN(C)Cc1ccncc1)OCCCC[C@H](C)O2	·	–	·	–	·	·
Cc1c(CCC(=O)NCC(=O)O)c(=O)oc2cc3occ(-c4ccccc4)c3cc12	9.4	–	–	–	–	–
Cc1ccc(S(=O)(=O)N2C[C@H](O)COC[C@H]3O[C@H](CC(=O)NCCN4CCCCC4)CC[C@@H]32)cc1	·	–	·	–	·	·
COc1ccc(Nc2ccc3c(c2)=NC2(CCCCC2)[N+]=3[O-])cc1	17	–	·	·	50	106
O=C(C[C@H]1CC[C@@H]2[C@H](COC[C@H](O)CN2C(=O)Nc2ccccc2)O1)NC1Cc2ccccc2C1	·	–	·	–	·	·
N#C[C@@H]1[C@H](c2ccccc2-c2ccccc2F)[C@@H](CO)N1C(=O)C1CCC1	·	–	·	–	·	·
Cc1ccccc1-c1nnc(-c2cccs2)o1	8.0	–	–	–	106	30
Cc1ccc(C(=O)NCCCn2ccnc2)cc1[N+](=O)[O-]	–	·	·	·	·	·
O=C1C=C(O)c2cccc(O)c2C1=O	–	·	·	·	·	·
O=C(COC(=O)c1cc(-c2cccs2)nn1-c1ccccc1)Nc1cccc([N+](=O)[O-])c1	–	–	–	–	·	·
Cc1cccc(N2C(=O)N3[C@H](c4ccc(Br)cc4)[C@@H]4C(=O)N(C(C)(C)C)C(=O)[C@@H]4[C@]3(C)C2=O)c1	14	–	–	–	28	16
Cc1ccc2oc(-c3ccc(C)c(NC(=O)Cc4cccs4)c3)nc2c1	–	·	·	·	·	·
SMILES	GAA850 FXN act	INS-1E GSIS act	CaV13 ICDI inh	Xi reactivation	GAA30 FXN cntr	GAA850 confirm
C[C@H](CO)N1C[C@H](C)[C@@H](CN(C)C(=O)Cc2ccccn2)Oc2ncc(C#CC3CC3)cc2C1=O	·	–	·	–	·	·
CC=Cc1ccc2n(c1=O)C[C@@H]1[C@@H](CO)[C@H](C(=O)NCC)[C@H]2N1C(=O)c1ccc(F)cc1 (mixture of isomers)	·	–	·	–	·	·
COc1cc(/C=N\Nc2nc3ccccc3[nH]2)cc(OC)c1OC	–	·	–	·	·	·
NNc1nc2c(-c3ccc(Cl)cc3)nnn2c2ccccc12	8.2	–	–	–	128.8	37.5
O=C(O)c1cc2ccc(O)cc2oc1=O	–	–	–	–	·	·
C/C(=N\NC(=O)c1ccccc1)c1ccc(N2CCCCC2)cc1	8.0	·	–	–	98	34
COc1cc(/C=C/c2ccc3cccc(O)c3n2)cc(Br)c1OC	9.2	–	–	–	–	–
Cc1ccc(OCC(O)CN2CCN(c3ccccn3)CC2)c(C)c1 (configuration not stated)	–	–	–	–	·	·
COC(=O)c1c(NC(=O)CN2CCC3(O)CCCCC3C2c2cc(OC)ccc2OC)sc(C)c1C (configuration not stated)	11.8	–	–	–	–	9.9
CCNc1nc(N)nc(Oc2ccc(OCCOc3ccc(Cl)cc3Cl)nn2)n1	13	–	–	·	–	8.6
NC(=O)c1c(NC(=O)c2c(F)cccc2F)sc2c1CCN(Cc1ccccc1)C2	–	·	–	–	·	·
C[C@H](NC(=O)C[C@H]1C[C@@H]2c3cc(NC(=O)Cc4ccncc4)ccc3O[C@@H]2[C@@H](CO)O1)c1ccccc1	·	–	·	–	·	·
CN=C1SC(CC(=O)Nc2ccc(N3CCOCC3)cc2)C(=O)N1C (configuration not stated)	13	·	–	·	–	–
CC[C@@]1(C(=O)OC)N[C@H](CN(C)C(=O)Nc2ccccc2)[C@@H]2C(=O)N(Cc3ccccc3)C(=O)[C@@H]21	12	–	–	–	–	–
O=C(c1ccc2oc(CCc3ccccc3)nc2c1)N1CCC(O)CC1	–	–	–	–	·	·
CCOCCCNC(=O)/C(C#N)=C/c1ccc([N+](=O)[O-])o1	11	–	–	?	–	–
CC[C@@]1(C(=O)OC)N[C@H](CN(C)C(=O)Nc2ccc(C(F)(F)F)cc2)[C@@H]2C(=O)N(Cc3ccccc3)C(=O)[C@@H]21	8.9	–	–	–	27	11
CCCC(=O)N1CCN(c2ccc(NC(=O)c3ccc([N+](=O)[O-])o3)cc2Cl)CC1	7.9	–	–	–	–	24
CC(C)Nc1oc(-c2cccc3ccccc23)nc1C#N	8.6	·	–	·	97	36
Fc1ccc(-c2csc3ncnc(Nc4ccc(N5CCOCC5)cc4)c23)cc1	11.6	–	–	·	–	11.3
CCCCOc1ccc(C(=O)NCC2(c3ccc(OC)cc3)CCOCC2)cc1	16	–	–	·	–	–
CNC(=O)c1nnsc1S(=O)c1ccc(Cl)cc1 (configuration not stated)	–	–	–	–	·	·
C=CCNc1nc(SCC=C)nc2ccsc12	7.9	–	·	·	–	9.7
COc1ccc(-n2c(SCC(=O)O)nc3sc4c(c3c2=O)CCCC4)cc1	8.3	–	–	–	21.9	15.1
O=C(NCCc1ccncc1)[C@H]1N[C@H]2c3ccc(/C=C/c4ccccc4)c(=O)n3C[C@H]2[C@@H]1CO	·	–	·	–	·	·
C[C@@H]1CN([C@H](C)CO)C(=O)c2cccc(NC(=O)c3cnccn3)c2O[C@H]1CN(C)S(=O)(=O)c1cccs1	·	–	·	–	·	·
C[C@H](CO)N1C[C@H](C)[C@@H](CN(C)C(=O)C2CCC2)Oc2cc(C#C[C@@H](C)O)ccc2S1(=O)=O	·	–	·	–	·	·
C[C@@H]1CN([C@@H](C)CO)C(=O)Cc2cc(NC(=O)Nc3cccc4ccccc34)ccc2O[C@H]1CN(C)S(C)(=O)=O	·	–	·	–	·	·
